According to ChEMBL document CHEMBL1157023, “Synthesis and antimicrobial activities of some new thiazole and pyrazole derivatives based on 4,5,6,7-tetrahydrobenzothiophene moiety” (2010):

What was measured:
Assay type in all cases: functional
Botrytis fabae = experiment: Antifungal activity against Botrytis fabae at 2 mg/ml after 7 days by agar diffusion assay; conditions: 168 h, read-out: DIZ
How it was run: (§1)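 Fungus grown on potato dextrose agar with test compound in DMSO, DMSO-only control plate for each organism. Plates incubated seven days in three replicate plates per compound. Activity read as inhibition zone diameter.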

Fusarium oxysporum = experiment: Antifungal activity against Fusarium oxysporum at 2 mg/ml after 7 days by agar diffusion assay; conditions: 168 h, read-out: DIZ; how it was run: as §1
Klebsiella pneumoniae = experiment: Antimicrobial activity against Klebsiella pneumoniae at 2 mg/ml after 24 hrs by agar diffusion assay; conditions: read-out: DIZ
How it was run: (§2)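 Bacterial strain grown on nutrient agar with test compound in DMSO, DMSO-only control plate for each organism, ampicillin 2 mg/ml as reference. Plates incubated 24 h in three replicate plates per compound. Activity read as inhibition zone diameter.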

Bacillus thuringiensis = experiment: Antibacterial activity against Bacillus thuringiensis at 2 mg/ml after 24 hrs by agar diffusion assay; conditions: read-out: DIZ; how it was run: as §2

SMILES	zone of inhibition at 2000 µg/mL (Botrytis fabae)	zone of inhibition at 2000 µg/mL (Fusarium oxysporum)	zone of inhibition at 2000 µg/mL (Klebsiella pneumoniae)	zone of inhibition at 2000 µg/mL (Bacillus thuringiensis)
Cc1ccc(N/N=C2/C(=O)S/C(=C(\C#N)C(=O)Nc3sc4c(c3C(N)=O)CCCC4)N2c2ccccc2)cc1	18 mm	16 mm	19 mm	22 mm
NC(=O)c1c(NC(=O)c2c(Nc3ccccc3)nn3c(-c4ccccc4)ccnc23)sc2c1CCCC2	15 mm	19 mm	19 mm	15 mm
NC(=O)c1c(NC(=O)c2c(Nc3ccccc3)nn3c4c(cnc23)CCc2ccccc2-4)sc2c1CCCC2	–	17 mm	17 mm	15 mm
N#C/C(C(=O)Nc1sc2c(c1C(N)=O)CCCC2)=C1\SC(=O)CN1c1ccccc1	12 mm	16 mm	19 mm	21 mm
Cc1nn(-c2ccccc2)c2c1cnc1c(C(=O)Nc3sc4c(c3C(N)=O)CCCC4)c(Nc3ccccc3)nn12	16 mm	14 mm	18 mm	16 mm
COc1ccc(/C=c2\c(=O)s/c(=C(\C#N)C(=O)Nc3sc4c(c3C(N)=O)CCCC4)n2-c2ccccc2)cc1	13 mm	15 mm	23 mm	20 mm
Cc1ccc(C)n1-c1[nH]nc(Nc2ccccc2)c1C(=O)Nc1sc2c(c1C(N)=O)CCCC2	18 mm	14 mm	22 mm	18 mm
CC(=O)c1nnc2c(C(=O)Nc3sc4c(c3C(N)=O)CCCC4)c(Nc3ccccc3)nn2c1C	18 mm	–	12 mm	–
Cc1cc(C)n2nc(Nc3ccccc3)c(C(=O)Nc3sc4c(c3C(N)=O)CCCC4)c2n1	15 mm	13 mm	17 mm	15 mm
Cc1cc(C)c2c(n1)nn1c(N)c(C(=O)Nc3sc4c(c3C(N)=O)CCCC4)nnc21	13 mm	13 mm	18 mm	16 mm
N#Cc1nnc2c(C(=O)Nc3sc4c(c3C(N)=O)CCCC4)c(Nc3ccccc3)nn2c1N	16 mm	–	18 mm	16 mm
CC1(C)S[C@@H]2[C@H](NC(=O)[C@H](N)c3ccccc3)C(=O)N2[C@H]1C(=O)O [AMPICILLIN]	15 mm	17 mm	20 mm	17 mm
NC(=O)c1c(NC(=O)c2cn[nH]c2N)sc2c1CCCC2	16 mm	12 mm	20 mm	17 mm
NC(=O)c1c(NC(=O)c2c(Nc3ccccc3)n[nH]c2N)sc2c1CCCC2	–	14 mm	22 mm	24 mm
